Screens from PubChem BioAssay.
AP ELISA ortho – alternative complement pathway inhibitors, primary screen, biochemical, ELISA, human serum, orthogonally pooled compounds. inhibition, % at 5 µM. actives 0.08% (n = 62,000). LPS-coated ELISA, C3 deposition; tested in compound mixtures;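 active means inhibition above 30% in each of the two pooled mixtures holding the compound, so the lower value exceeds 30%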;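 further: 0% = serum in Mg-EGTA without compound and 100% = EDTA serum blank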
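Medium: diluted human serum in Mg2+-EGTA GVB++. Assay system: human serum complement alternative pathway, C3 deposition onto LPS. Also added: Plate-bound LPS. Technique: Anti-C3 ELISA, OD 450 nm. Measure: percent inhibition. Incubation: 1 h at 37 °C. Dosing: 5 µM each compound, pools of ten, 50 µM per pool.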
HER2 expr 66K – inhibitors of Her2 protein expression, primary screen, SKBR-3 cells, AlphaScreen, 66K library | SKBR-3 HER2 protein level, 18-24 h; stronger effect = lower value | HER2 level % of control, % at 10 µM | actives 0.69% (n = 65,000);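 active means HER2 level under 5% of the carrier-only control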;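 further: 100% = DMSO carrier and 0% = 500 nM PU-H71 HSP90 inhibitor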
Target sequence (P04626 whole entry, looked up): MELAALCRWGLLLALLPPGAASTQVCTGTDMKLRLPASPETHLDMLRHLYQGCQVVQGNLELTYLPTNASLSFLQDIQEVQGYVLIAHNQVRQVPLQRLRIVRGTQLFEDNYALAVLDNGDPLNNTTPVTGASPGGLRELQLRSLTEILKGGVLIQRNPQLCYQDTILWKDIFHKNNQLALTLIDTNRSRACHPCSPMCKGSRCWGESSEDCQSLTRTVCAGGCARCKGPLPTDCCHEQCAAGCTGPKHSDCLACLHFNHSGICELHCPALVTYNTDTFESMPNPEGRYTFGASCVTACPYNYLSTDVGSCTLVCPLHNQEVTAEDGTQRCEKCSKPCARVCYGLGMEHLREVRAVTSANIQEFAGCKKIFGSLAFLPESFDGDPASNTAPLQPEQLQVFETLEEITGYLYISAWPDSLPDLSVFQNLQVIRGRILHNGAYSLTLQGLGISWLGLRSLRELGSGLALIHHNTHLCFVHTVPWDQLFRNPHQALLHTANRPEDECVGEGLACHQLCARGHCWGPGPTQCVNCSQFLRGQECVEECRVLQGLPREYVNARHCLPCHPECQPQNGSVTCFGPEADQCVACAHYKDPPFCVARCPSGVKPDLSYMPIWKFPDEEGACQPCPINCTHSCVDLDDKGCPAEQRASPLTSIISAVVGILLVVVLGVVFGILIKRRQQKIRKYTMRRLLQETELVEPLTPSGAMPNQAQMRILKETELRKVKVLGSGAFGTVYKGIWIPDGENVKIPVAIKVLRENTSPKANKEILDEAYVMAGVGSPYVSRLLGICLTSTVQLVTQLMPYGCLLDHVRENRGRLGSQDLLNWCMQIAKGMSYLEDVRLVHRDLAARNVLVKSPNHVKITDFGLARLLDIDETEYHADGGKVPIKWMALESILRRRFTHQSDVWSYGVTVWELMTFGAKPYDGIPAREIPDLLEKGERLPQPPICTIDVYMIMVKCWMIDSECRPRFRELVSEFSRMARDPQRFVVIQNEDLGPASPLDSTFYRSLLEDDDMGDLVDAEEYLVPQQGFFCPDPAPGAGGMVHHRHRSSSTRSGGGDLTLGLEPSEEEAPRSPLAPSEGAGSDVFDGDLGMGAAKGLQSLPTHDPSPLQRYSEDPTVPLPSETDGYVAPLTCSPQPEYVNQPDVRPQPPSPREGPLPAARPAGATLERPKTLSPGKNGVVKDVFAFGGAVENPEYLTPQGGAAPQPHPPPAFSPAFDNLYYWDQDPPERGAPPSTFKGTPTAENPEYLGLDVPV
JNK3 inh – JNK3 kinase activity inhibitors, primary screen, biochemical, human, purified enzyme. AID 746, 2007. actives 0.61% (n = 60,000). inhibition, % at 8 µM. Mitogen-activated protein kinase 10 (Homo sapiens), P53779. HTS; in the data active means inhibition above about 17%;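 further: 0% = DMSO and 100% = reference inhibitor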
HEK293 NFkB inh – inhibitors of PMA/ionomycin-induced NF-kB reporter, primary screen, antigen receptor NF-kB inhibitor project, cell-based, HEK-293 luciferase reporter, luminescence; inhibition, % at 3 µM; actives 0.21% (n = 62,000); HEK-293 NF-kB luciferase reporter;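 active means inhibition above the mean of all tested compounds plus 3 SD, cut at about 40% in these data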;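 further: 0% = stimulated DMSO wells and 100% = 10 µM reference inhibitor 5653914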
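System: NF-kB luciferase reporter HEK-293 cells | Replication: Single test | Control set: DMSO vs reference inhibitor | Evaluation: % inhibition | Schedule: 1 h pretreatment, 16 h stimulation, 37 °C | Probe or stimulus: PMA with ionomycin | Compound dosing: One dose, 3 µM | Detection: Luciferase luminescence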
MT1-MMP txn act – MT1-MMP promoter reporter activation – cell-based, luciferase luminescence, primary screen; actives 0.16% (n = 86,000); HT1080 MT1-MMP promoter luciferase reporter, overnight; stronger effect = higher value; AID 750, 2007; activation factor at 10 µM;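 active means activation factor of at least 2 for MT1-MMP transcription at 10 µM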
* marks the source's active call; other numbers are inactive results; . = no result given. This is a sample that favours compounds with a hit; in the whole collection about 1.1% have one here.

SMILES	AP ELISA ortho	HER2 expr 66K	JNK3 inh	HEK293 NFkB inh	MT1-MMP txn act
CC1=CC(=C2C(=O)c3ccccc3C2=O)C=C(C)N1Cc1ccco1	7	79	34*	7	1.7
O=C(NCC(=O)N(CCc1ccccc1)C(C(=O)NC1CCCC1)c1cccnc1)c1ccco1 (configuration not stated)	10	-19*	-6	16	1.1
COc1ccc(-n2cnc3ccccc32)cc1	.	.	.	.	1.5
CCN(CC)c1ccc2cc(-c3nc4ccccc4n3C)c(=O)oc2c1	5	62	-10	40*	0.7
COc1ccc(-n2c(SCC(N)=O)nnc2-c2cccnc2)cc1	.	.	.	.	1.2
CC(O)CCc1nc2ccc(C(=O)O)cc2[nH]1 (configuration not stated)	11	-19*	6	19	1.1
COC(=O)CSc1nc(C(C)C)nc2ccccc12	16	115	16	19	1.2
CNC(=O)c1c(C)nc(SCC(=O)NCc2ccc(OC)cc2)c(C#N)c1-c1ccco1	11	-33*	1	20	1
CCOC(=O)c1c(C)[nH]c2ccc(O)cc12	1	96	18*	9	1.2
COc1cc(C(=O)Nc2nccs2)ccc1OCc1c(C)noc1C	20	66	21*	5	1
O=S(=O)(c1ccc2c(c1)OCCO2)N1CCC(n2cnc3cc(F)ccc32)CC1	4	60	25*	15	1.1
COC(=O)[C@@]1(Cc2ccc(OC)cc2)[C@H]2c3cc(C(=O)N4CCCC4)n(Cc4cc(F)c(F)c(F)c4)c3C[C@H]2CN1C(=O)c1ccccc1	.	.	.	.	1.2
CCOc1ccc(-c2n[nH]c(C)c2Oc2ccccc2OC)c(O)c1	8	86	-6	4	1.1
Cc1cccc(N(C)C(=O)CCS(=O)(=O)c2cccc3nonc23)c1	-6	81	.	5	1.1
CC(C)CSc1nnc2[nH]c(=O)cc(N)n12	.	114	-1	16	1
Cc1nnc(SCC(=O)c2c(N)n(C)c(=O)n(C)c2=O)n1Cc1ccccc1	22	-33*	-6	-8	1.1
CCCOc1c(OC)cccc1C1CC(=O)Nc2cc(OC)c(OC)c(OC)c21 (configuration not stated)	13	80	-3	98*	1.3
CCOC(=O)c1cnc(SCC(=O)N2CCc3ccccc32)nc1N	17	.	8	-8	1.1
CCOC(=O)N1CCN(CCC(=O)c2ccc(Cl)cc2)CC1	16	-6.8*	-4	12	1.1
CCOc1ccc(NC(=O)CN2C(=O)C3CCCN3C2=O)cc1 (configuration not stated)	17	91	17*	12	1
C=C(CC1([C@@H](NP(=O)(c2ccccc2)c2ccccc2)[C@H]2C[C@@H]2CCCC)CC1)c1ccccc1	.	.	.	.	1.1
COC(=O)C1Cc2c([nH]c3ccccc23)CN1 (configuration not stated)	2	-19*	-3	18	1.1
CC(C)N=Cc1c(O)[nH]c2ccccc12	.	.	.	.	1.1
Cc1csc(NC(=O)c2ccc(C)c(S(=O)(=O)N3CCCCC3)c2)n1	18	92	-1	19	1.2
O=S(=O)(c1ccc(Br)c2nsnc12)N1CCOCC1	19	82	2	20	.
SMILES	AP ELISA ortho	HER2 expr 66K	JNK3 inh	HEK293 NFkB inh	MT1-MMP txn act
Cn1nnnc1SCC(=O)NCc1cccs1	.	.	.	.	1.4
c1cnc(-c2nnc3n2CCCCC3)cn1	8	-16*	2	18	1.1
CC(Sc1ccc2ccccc2n1)C(=O)O (configuration not stated)	4	110	39*	.	1.2
O=c1cc(-c2ccccc2)[nH][nH]1	.	.	.	.	1.3
COCc1cc(C)nc(Nc2ccc(C)c(C)c2)c1C#N	7	-3.1*	0	0	1.3
N#Cc1c(N)nc(SCc2ccncc2)c(C#N)c1-c1cccs1	6	60	21*	31	1
C=CCN=C(NC#N)SCc1ccccc1	.	.	.	.	1.2
Cc1nc(CC(=O)c2ccc(O)cc2O)cs1	.	.	.	.	1.3
Nc1ccc(-n2c(N)c(C(=O)NCc3ccc4c(c3)OCO4)c3nc4ccccc4nc32)cc1	4	64	21*	12	1
COc1ccc(C2=NN(CN3C(=O)C(=O)c4ccccc43)C(c3ccc(C)cc3)C2)cc1 (configuration not stated)	.	.	.	.	1.6
c1ccc(-c2n[nH]c3ccccc23)cc1	-1	86	84*	10	1.1
COC(=O)c1ccc(C23CC4(C2)[C@H](CN(Cc2cccnc2)[C@@H]4c2ccccc2)C3c2ccccc2)cc1 (some centres not stated)	.	.	.	.	1.2
Cc1cc(C)n(C(=O)c2nn(C)c(C)c2[N+](=O)[O-])n1	.	.	.	.	1.2
CCOC(=O)C1=C(C)NC(=O)NC1c1ccc(OC)c(Cl)c1 (configuration not stated)	7	101	4	3	0.9
COC(=O)c1c(NC(=O)CSc2n[nH]c(N)n2)sc(C)c1C	0	83	4	9	1.1
Fc1cc2nccnc2cc1N1CCSCC1	-12	108	23*	8	1.3
COc1ccc(CC(=O)Nc2cc(C)ccn2)cc1	21	97	27*	-8	1.4
CCCCn1c(SCC(=O)N2c3ccccc3CCc3ccccc32)nc2c1c(=O)n(C)c(=O)n2C	.	.	.	.	1.2
